Source: ChEMBL document CHEMBL1155278, “3,4-Diaryl-isoxazoles and -imidazoles as potent dual inhibitors of p38alpha mitogen activated protein kinase and casein kinase 1delta” (J Med Chem, 2009)

How the values were obtained:
[1] = biological target: RAC-beta serine/threonine-protein kinase (Homo sapiens) (UniProt P31751); test: Inhibition of PKBbeta assessed as residual activity at 10 uM by Cherenkov counting relative to control in presence of 50 uM ATP
In short: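 Single-concentration profiling at 10 μM in a 78-kinase panel. Kinase activity is expressed as a percentage of control assays run without compound.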

[2] = biological target: Aurora kinase B (Homo sapiens) (UniProt Q96GD4); test: Inhibition of Aurora B assessed as residual activity at 10 uM by Cherenkov counting relative to control in presence of 20 uM ATP
Sequence of Aurora kinase B (Homo sapiens) (Q96GD4 whole entry): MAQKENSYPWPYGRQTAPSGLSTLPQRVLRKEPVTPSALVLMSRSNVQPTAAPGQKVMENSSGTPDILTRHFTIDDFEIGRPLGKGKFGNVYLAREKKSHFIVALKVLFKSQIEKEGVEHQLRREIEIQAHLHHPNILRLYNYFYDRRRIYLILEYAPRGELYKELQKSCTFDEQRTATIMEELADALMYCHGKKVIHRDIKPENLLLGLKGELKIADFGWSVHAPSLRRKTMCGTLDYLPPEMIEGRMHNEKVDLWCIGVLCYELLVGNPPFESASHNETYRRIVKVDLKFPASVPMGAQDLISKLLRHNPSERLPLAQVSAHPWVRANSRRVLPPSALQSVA
In short: (§1)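 Single-point profiling at 10 µM in a panel of 78 protein kinases. Kinase activity is expressed as a percentage relative to control assays without compound.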

[3] = biological target: T1, Inhibitor of nuclear factor kappa-B kinase subunit beta (Homo sapiens) (UniProt O14920); test: Inhibition of IKK-beta assessed as residual activity at 10 uM by Cherenkov counting relative to control in presence of 5 uM ATP; in short: as §1
T1 sequence (whole entry): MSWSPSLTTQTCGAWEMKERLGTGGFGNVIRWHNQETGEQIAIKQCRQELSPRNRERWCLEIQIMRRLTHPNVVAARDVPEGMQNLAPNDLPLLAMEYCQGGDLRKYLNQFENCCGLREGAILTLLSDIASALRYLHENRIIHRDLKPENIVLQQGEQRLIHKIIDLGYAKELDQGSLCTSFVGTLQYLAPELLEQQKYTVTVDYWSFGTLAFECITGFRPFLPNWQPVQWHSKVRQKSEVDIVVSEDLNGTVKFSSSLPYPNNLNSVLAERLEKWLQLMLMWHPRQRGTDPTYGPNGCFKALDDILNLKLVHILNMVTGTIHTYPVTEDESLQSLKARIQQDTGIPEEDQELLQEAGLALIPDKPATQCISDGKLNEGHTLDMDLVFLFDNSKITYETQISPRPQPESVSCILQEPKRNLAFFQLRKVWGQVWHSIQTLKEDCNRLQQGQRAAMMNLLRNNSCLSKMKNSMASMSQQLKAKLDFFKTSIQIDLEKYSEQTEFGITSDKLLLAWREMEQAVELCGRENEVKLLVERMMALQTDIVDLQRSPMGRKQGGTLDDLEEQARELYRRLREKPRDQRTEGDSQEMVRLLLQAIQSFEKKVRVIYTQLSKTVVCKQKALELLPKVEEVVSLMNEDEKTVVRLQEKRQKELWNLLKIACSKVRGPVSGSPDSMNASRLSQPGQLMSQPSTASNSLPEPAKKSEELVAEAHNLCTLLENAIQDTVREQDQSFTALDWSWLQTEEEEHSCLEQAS

[4] = biological target: Insulin receptor-related protein (Homo sapiens) (UniProt P14616); test: Inhibition of IRR assessed as residual activity at 10 uM by Cherenkov counting relative to control in presence of 5 uM ATP
Sequence of Insulin receptor-related protein (Homo sapiens) (P14616 27-742 limits assumed): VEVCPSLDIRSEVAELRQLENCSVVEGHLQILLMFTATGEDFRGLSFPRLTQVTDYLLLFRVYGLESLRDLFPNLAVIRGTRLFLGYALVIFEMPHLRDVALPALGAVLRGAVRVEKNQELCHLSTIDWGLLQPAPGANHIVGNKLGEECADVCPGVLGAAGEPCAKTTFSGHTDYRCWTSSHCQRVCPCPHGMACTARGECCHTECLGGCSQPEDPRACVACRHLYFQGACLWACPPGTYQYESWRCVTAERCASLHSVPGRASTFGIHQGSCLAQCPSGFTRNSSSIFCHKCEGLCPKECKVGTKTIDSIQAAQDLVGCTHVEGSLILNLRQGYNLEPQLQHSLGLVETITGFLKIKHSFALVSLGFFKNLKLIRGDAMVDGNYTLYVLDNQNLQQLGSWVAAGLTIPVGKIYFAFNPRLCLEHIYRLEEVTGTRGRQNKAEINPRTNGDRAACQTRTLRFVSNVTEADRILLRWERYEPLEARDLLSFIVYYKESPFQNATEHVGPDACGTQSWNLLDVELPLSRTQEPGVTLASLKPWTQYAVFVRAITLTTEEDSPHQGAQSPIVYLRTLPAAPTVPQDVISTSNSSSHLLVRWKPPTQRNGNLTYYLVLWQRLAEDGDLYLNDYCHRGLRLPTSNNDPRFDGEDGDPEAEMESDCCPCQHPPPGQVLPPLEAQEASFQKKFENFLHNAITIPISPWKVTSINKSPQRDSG
Sequence of Insulin receptor-related protein (Homo sapiens) (P14616 747-1297 limits assumed): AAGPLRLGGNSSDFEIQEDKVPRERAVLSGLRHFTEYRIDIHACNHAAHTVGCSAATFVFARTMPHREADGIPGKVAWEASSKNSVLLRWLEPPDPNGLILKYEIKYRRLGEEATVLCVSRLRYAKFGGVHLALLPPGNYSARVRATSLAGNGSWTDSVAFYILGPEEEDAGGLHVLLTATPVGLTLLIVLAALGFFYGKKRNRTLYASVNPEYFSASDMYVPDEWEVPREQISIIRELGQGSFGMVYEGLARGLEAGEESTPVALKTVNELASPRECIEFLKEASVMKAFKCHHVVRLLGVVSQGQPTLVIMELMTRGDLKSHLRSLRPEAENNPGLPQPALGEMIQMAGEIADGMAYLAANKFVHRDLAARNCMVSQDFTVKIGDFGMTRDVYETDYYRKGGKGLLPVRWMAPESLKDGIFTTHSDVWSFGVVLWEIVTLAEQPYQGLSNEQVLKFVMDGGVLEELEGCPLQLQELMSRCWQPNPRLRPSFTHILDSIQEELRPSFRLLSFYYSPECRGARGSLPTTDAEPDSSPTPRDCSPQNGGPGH

[5] = biological target: Ephrin type-B receptor 3 (Homo sapiens) (UniProt P54753); test: Inhibition of EPHB3 assessed as residual activity at 0.1 uM by Cherenkov counting relative to control
Sequence of Ephrin type-B receptor 3 (Homo sapiens) (P54753 whole entry): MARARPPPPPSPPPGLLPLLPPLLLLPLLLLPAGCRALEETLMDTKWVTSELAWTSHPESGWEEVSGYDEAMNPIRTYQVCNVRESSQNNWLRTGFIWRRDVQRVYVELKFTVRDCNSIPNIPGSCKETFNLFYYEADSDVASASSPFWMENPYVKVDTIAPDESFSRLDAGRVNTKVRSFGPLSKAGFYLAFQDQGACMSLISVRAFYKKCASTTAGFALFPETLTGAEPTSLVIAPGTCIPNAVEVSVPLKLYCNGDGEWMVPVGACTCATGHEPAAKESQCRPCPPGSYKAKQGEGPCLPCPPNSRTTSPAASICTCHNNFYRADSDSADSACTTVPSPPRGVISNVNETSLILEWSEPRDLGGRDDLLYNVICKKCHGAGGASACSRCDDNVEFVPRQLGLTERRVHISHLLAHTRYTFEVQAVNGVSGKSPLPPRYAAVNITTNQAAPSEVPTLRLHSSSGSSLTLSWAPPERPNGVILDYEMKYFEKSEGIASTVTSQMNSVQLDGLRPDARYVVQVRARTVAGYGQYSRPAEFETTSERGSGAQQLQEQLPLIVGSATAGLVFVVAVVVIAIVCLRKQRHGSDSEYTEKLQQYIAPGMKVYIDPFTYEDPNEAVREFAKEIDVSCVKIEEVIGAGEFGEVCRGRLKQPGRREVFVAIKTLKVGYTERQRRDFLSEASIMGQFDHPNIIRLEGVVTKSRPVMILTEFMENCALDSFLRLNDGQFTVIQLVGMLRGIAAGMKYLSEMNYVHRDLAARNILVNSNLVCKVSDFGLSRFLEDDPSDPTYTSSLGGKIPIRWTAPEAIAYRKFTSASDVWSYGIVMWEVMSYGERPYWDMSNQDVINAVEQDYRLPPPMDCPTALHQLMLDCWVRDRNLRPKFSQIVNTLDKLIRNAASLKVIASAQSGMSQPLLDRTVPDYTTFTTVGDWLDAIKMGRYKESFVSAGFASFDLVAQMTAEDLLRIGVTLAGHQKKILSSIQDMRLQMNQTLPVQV
In short: (§2)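 Single-concentration screen at 0.1 µM across a panel of 76 protein kinases. Each kinase was run at an ATP concentration approximating its ATP Km. Results are % mean residual activity versus control assays without compound (n = 3 ± SD).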

[6] = biological target: T2, Inhibitor of nuclear factor kappa-B kinase subunit epsilon (Homo sapiens) (UniProt Q14164); test: Inhibition of IKKepsilon assessed as residual activity at 0.1 uM by Cherenkov counting relative to control in presence of 50 uM ATP; in short: as §2
T2 sequence (whole entry): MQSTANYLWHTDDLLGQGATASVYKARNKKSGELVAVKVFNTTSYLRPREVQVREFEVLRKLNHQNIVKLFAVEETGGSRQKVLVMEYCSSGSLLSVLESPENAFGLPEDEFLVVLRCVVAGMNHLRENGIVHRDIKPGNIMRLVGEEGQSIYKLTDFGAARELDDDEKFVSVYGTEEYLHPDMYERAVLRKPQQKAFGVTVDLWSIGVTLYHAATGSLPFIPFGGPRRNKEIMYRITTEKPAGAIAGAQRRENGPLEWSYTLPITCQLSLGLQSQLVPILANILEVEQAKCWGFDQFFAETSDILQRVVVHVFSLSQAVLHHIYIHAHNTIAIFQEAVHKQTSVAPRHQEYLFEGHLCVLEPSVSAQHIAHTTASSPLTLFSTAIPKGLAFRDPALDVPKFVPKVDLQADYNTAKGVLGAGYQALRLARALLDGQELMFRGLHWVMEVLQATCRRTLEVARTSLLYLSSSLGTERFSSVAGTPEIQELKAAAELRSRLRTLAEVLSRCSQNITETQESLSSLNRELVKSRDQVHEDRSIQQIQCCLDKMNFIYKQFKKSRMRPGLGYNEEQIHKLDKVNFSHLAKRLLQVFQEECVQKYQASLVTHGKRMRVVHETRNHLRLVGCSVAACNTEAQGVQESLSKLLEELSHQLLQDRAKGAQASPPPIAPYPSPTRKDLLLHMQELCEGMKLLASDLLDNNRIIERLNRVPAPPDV

[7] = Selectivity ratio of IC50 for recombinant CK1epsilon to IC50 for GST-fused rat CK1delta
[8] = biological target: T1, Inhibitor of nuclear factor kappa-B kinase subunit beta (Homo sapiens); test: Inhibition of IKK-beta assessed as residual activity at 0.1 uM by Cherenkov counting relative to control in presence of 5 uM ATP; in short: as §2
[9] = biological target: Insulin receptor-related protein (Homo sapiens) (UniProt P14616); test: Inhibition of IRR assessed as residual activity at 0.1 uM by Cherenkov counting relative to control in presence of 5 uM ATP
In short: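 Single-concentration selectivity screen at 0.1 μM against a panel of 76 protein kinases. Each kinase was run at an ATP level approximating its Km for ATP. Output is mean residual activity as % of the control assay without compound, n = 3 ± SD.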

[10] = biological target: 3-phosphoinositide-dependent protein kinase 1 (Homo sapiens) (UniProt O15530); test: Inhibition of PDK1 assessed as residual activity at 0.1 uM by Cherenkov counting relative to control in presence of 20 uM ATP
Sequence of 3-phosphoinositide-dependent protein kinase 1 (Homo sapiens) (O15530 whole entry, looked up): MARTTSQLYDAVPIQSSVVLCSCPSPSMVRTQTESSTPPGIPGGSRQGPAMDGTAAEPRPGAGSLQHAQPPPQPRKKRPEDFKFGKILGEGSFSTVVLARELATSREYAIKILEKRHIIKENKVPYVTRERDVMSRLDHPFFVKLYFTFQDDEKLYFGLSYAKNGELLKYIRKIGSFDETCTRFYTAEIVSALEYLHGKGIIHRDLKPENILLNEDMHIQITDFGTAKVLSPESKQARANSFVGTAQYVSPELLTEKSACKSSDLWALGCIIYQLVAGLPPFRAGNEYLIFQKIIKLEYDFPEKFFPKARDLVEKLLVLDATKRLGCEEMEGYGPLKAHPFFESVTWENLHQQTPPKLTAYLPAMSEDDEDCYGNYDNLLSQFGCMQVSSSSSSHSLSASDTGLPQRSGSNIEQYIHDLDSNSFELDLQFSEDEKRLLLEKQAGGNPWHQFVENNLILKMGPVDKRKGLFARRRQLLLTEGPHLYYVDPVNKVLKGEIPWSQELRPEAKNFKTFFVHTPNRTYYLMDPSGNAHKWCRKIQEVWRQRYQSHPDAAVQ

Sequence of RAC-beta serine/threonine-protein kinase (Homo sapiens) (P31751 whole entry): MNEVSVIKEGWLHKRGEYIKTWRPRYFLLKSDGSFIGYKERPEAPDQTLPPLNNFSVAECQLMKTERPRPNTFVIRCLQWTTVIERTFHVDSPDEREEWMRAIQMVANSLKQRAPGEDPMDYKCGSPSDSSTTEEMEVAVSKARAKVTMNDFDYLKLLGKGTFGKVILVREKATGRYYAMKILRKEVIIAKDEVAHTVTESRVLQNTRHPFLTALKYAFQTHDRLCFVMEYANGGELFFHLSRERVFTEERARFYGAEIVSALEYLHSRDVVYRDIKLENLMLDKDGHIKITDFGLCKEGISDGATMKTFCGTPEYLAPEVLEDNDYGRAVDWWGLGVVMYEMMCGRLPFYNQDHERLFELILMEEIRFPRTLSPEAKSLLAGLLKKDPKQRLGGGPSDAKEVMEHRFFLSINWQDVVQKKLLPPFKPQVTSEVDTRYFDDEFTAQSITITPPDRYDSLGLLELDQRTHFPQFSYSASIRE

SMILES	Activity [1]	Activity [2]	Activity [3]	Activity [4]	Activity [5]	Activity [6]	Ratio IC50 [7]	Activity [8]	Activity [9]	Activity [10]
CC(C)c1onc(-c2ccc(F)cc2)c1-c1ccncc1	101%	101%	103%	93%	–	–	–	–	–	–
COc1ccc(/C=C/C(=O)Nc2cc(-c3[nH]c([S+](C)[O-])nc3-c3ccc(F)cc3)ccn2)c(OC)c1 (stereo not given)	–	–	–	–	95%	90%	41	87%	83%	94%
COc1ccc(/C=C/C(=O)Nc2cc(-c3[nH]c(SC)nc3-c3ccc(F)cc3)ccn2)c(OC)c1	–	–	–	–	94%	97%	15	84%	61%	74%
CC(C)c1noc(-c2ccc(F)cc2)c1-c1ccncc1	104%	22%	103%	94%	–	–	–	–	–	–
